According to ChEMBL document CHEMBL1124702, “Synthesis and pharmacological evaluation of a series of dibenzo[a,d]cycloalkenimines as N-methyl-D-aspartate antagonists” (J Med Chem, 1990):

Key:
[1] = molecular target: Glutamate NMDA receptor; test: Inhibition of N-methyl-D-aspartate glutamate receptor (NMDA receptor) from homogenized rat brain membrane, using [3H]-MK-801 as a radioligand
How it was run: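 Male Sprague-Dawley rat (200-300 g) cortical membranes, washed and preincubated 20 min at 23 °C in 5 mM Tris-HCl pH 7.4. Duplicate aliquots (ca. 0.75 mg protein) incubated 60 min at 23 °C with displacer plus [3H]-(+)-10 added as 100 µL of 50 nM stock. Filter-bound radioactivity counted by liquid scintillation; Ki reported.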

[2] = tested on: Mus musculus; test: Inhibition of N-Methyl-D,L-aspartate induced convulsions in mice following 500 mg/kg i.p.; format: functional; conditions: ip, route intraperitoneal
[3] = molecular target: T1, Glutamate NMDA receptor (Rattus norvegicus) (UniProt P35439+Q00959+Q00960+Q00961+Q62645+Q8VHN2+Q9R1M7); test: Antagonistic activity against N-methyl-D-aspartate glutamate receptor from rat cortical slice; format: functional
How it was run: (§1)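 Greased-gap recording of NMDA-induced population depolarizations in rat cortical slices. An NMDA concentration-response curve was run, then repeated with antagonist present. Apparent Kb = antagonist concentration/(CR-1), with CR taken at the midpoint of the control curve. If the curve flattened, a lower antagonist concentration was tried. Failing that, the threshold concentration giving significant antagonism was used.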

[4] = tested on: Mus musculus; test: Tested for inhibition of convulsions induced by N-Methyl-D,L-aspartate (NMDLA), after sc administration of a dose of […] in mice; format: functional; conditions: route subcutaneous
How it was run: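 Test drug given iv 15 min before the convulsant. NMDLA given at 500 mg/kg, sc or ip. Separately, NMDA given sc at 400 mg/kg. Anticonvulsant ED50 determined.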

[5] = molecular target: T1, Glutamate NMDA receptor (Rattus norvegicus); test: Antagonistic activity against N-methyl-D-aspartate glutamate receptor from rat cortical slice was determined (expt.2); format: functional; how it was run: as §1
[6] = molecular target: T1, Glutamate NMDA receptor (Rattus norvegicus); test: Antagonistic activity against N-methyl-D-aspartate glutamate receptor from rat cortical slice was determined (expt.1); format: functional; how it was run: as §1

Structure (SMILES) | Ki [1] [µM] | Kb [3] [µM] | also measured
CC12NC(F)(Cc3ccccc31)c1ccccc12 (stereo not given) | 0.93 | – | –
COc1ccc2c(c1)C1(C)NC2Cc2ccccc21 (stereo in doubt; (-)-83) | 0.102 | – | –
CC12NC(c3ccccc31)[C@@H](O)c1ccccc12 (stereo in doubt; (+)120) [listing 1 of 2 here] | 0.092 | – | ED50 [2]: 0.35 mg/kg
CC12NC(Cc3ccccc31)c1ccc(Cl)cc12 (stereo in doubt; 63) [listing 1 of 2 here] | – | 1.66 | –
CN1C2CCc3ccccc3C1c1ccccc12 (stereo not given) | 2.6 | – | –
C=CC12NC(Cc3ccccc31)c1ccccc12 (stereo not given) | 0.087 | 0.32 | –
CC12NC(c3ccccc31)[C@@H](F)c1ccccc12 (stereo not given in full) | 0.011 | 0.23 | ED50 [2]: 1.27 mg/kg
CN1C2Cc3ccccc3C1c1ccccc1C2 | 57 | – | –
CCN1C2Cc3ccccc3C1c1ccccc12 (stereo not given) | 24 | – | –
FCC12NC(Cc3ccccc31)c1ccccc12 (stereo not given) | 0.16 | 0.72 | ED50 [2]: 2.55 mg/kg
O=C(O)CC12NC(Cl)(Cc3ccccc31)c1ccccc12 (stereo not given) | > 4500 | – | –
C[C@]12N[C@H](Cc3ccccc31)Cc1ccccc12 | 0.139 | 0.31 | –
CN1C2CCc3ccccc3C1(O)c1ccccc12 (stereo not given) | > 100 | – | –
CC12NC(Cc3ccccc31)c1cc(O)ccc12 (stereo in doubt; (+)-106) [listing 1 of 2 here] | – | 0.14 | –
CC12NC(Cc3ccc(N=[N+]=[N-])cc31)c1ccccc12 (stereo not given) | 0.14 | – | –
CC12NC(Cc3ccccc31)c1ccc(Cl)cc12 (stereo in doubt; (-)-63) [listing 1 of 2 here] | 0.3 | – | –
COc1ccc2c(c1)C1(C)NC(C2)c2ccccc21 (stereo not given) | 0.046 | – | –
CCOC(=O)CC12NC(Cc3ccccc31)c1ccccc12 (stereo not given) | 0.55 | – | –
O=C(O)C(O)[C@]12NC(Cc3ccccc31)c1ccccc12 (stereo not given in full) | > 1000 | – | –
Cc1ccc2c(c1)C1(C)NC(C2)c2ccccc21 (stereo not given) | 0.034 | 0.38 | ED50 [2]: 0.53 mg/kg
CC12NC(Cc3ccc(Br)cc31)c1ccccc12 (single isomer, unassigned; (+)) [listing 1 of 2 here] | – | 0.5 | –
OCC(O)[C@]12NC(Cc3ccccc31)c1ccccc12 (stereo not given in full) | 0.32 | – | –
COc1ccc2c(c1)C1(C)NC2Cc2ccccc21 (single isomer, unassigned; (+)) | 0.025 | – | –
CN1C2Cc3ccccc3C1c1ccccc12 (stereo not given) | 12 | – | –

Structure (SMILES) | Ki [1] [µM] | Kb [3] [µM] | also measured
CC12NC(Cc3ccc(Cl)cc31)c1ccccc12 (stereo in doubt; 64) [listing 1 of 2 here] | 0.011 | – | –
CN1C2(C)Cc3ccccc3C1(C)c1ccccc1C2 | 8.7 | – | –
NC(=O)CC12NC(O)(Cc3ccccc31)c1ccccc12 (stereo not given) | 6.4 | – | –
CC12NC(c3ccccc31)[C@@H](O)c1ccccc12 (stereo in doubt; 120) [listing 1 of 2 here] | 0.21 | – | –
CN1C2Cc3ccccc3C1(C)c1ccccc1C2 | 1.2 | – | –
CC12NC(Cc3ccc(Br)cc31)c1ccccc12 (single isomer, unassigned; (+)) [listing 2 of 2 here] | 0.006 | – | –
FCCC12NC(Cc3ccccc31)c1ccccc12 (stereo not given) | 0.174 | 0.23 | –
COc1ccc2c(c1)C1(C)NC2Cc2ccccc21 (stereo in doubt; 83) [listing 1 of 2 here] | 0.036 | – | ED50 [2]: 0.77 mg/kg
CC12NC(Cc3ccc(Cl)cc31)c1ccccc12 (single isomer, unassigned; (-)) | – | 0.56 | –
CC12NC(c3ccccc31)[C@H](O)c1ccccc12 (stereo not given in full) | 2.7 | – | –
CCOC(=O)C(O)[C@]12NC(Cc3ccccc31)c1ccccc12 (stereo not given in full) | 0.39 | – | –
CC12NC(Cc3ccc(Br)cc31)c1ccccc12 (stereo in doubt; 88) [listing 1 of 2 here] | 0.08 | – | ED50 [2]: 1.25 mg/kg; ED50 [4]: 1.42 mg/kg
OCCC12NC(Cl)(Cc3ccccc31)c1ccccc12 (stereo not given) | 0.28 | – | –
CC12NC(Cc3ccc(F)cc31)c1ccccc12 (stereo not given) | 0.03 | 0.38 | –
OCCN1C2Cc3ccccc3C1c1ccccc12 (stereo not given) | 71 | – | –
CC12NC(Cc3cc(O)ccc31)c1ccccc12 (stereo not given) | 0.277 | 0.51 | –
NC(=O)CC12NC(Cl)(Cc3ccccc31)c1ccccc12 (stereo not given) | > 90 | – | –
CC12NC(c3ccccc31)[C@@H](O)c1ccccc12 (stereo in doubt; 120) [listing 2 of 2 here] | – | 0.28 | –
CCC12NC(Cc3ccccc31)c1ccccc12 (stereo not given) | 0.045 | 0.59 | –
ClCCC12NC(Cl)(Cc3ccccc31)c1ccccc12 (stereo not given) | 53 | – | –
c1ccc2c(c1)CC1NC2c2ccccc21 (stereo not given) | 22.6 | – | –
O[C@@H]1c2ccccc2C2NC1c1ccccc12 (stereo not given in full) | 110 | 9.6 | –
CN1C2Cc3ccccc3C1(C)c1ccccc12 (stereo not given) | 0.61 | – | –
CCOC(=O)CC12NC(O)(Cc3ccccc31)c1ccccc12 (stereo not given) | 3.6 | – | –

Structure (SMILES) | Ki [1] [µM] | Kb [3] [µM] | also measured
CC12NC(Cc3ccccc31)c1ccc(Br)cc12 (stereo not given) | 0.18 | 0.46 | –
CC12NC(O)(Cc3ccccc31)c1ccccc12 (stereo not given) | 0.077 | 0.66 | –
COc1ccc2c(c1)C1Cc3ccccc3C2(C)N1 (stereo not given) | 0.033 | 0.13 | –
COc1ccc2c(c1)C1(C)NC2Cc2ccccc21 (stereo in doubt; 83) [listing 2 of 2 here] | – | 0.23 | –
CC12NC(Cc3ccc(-c4ccccc4)cc31)c1ccccc12 (stereo not given) | 0.032 | 0.26 | ED50 [2]: 7.76 mg/kg
CCCC12NC(Cc3ccccc31)c1ccccc12 (stereo not given) | 8.6 | – | –
c1ccc2c(c1)CC1NC2(C2SCCCS2)c2ccccc21 (stereo not given) | > 10 | – | –
CC12NC(Cc3ccccc31)c1cc(O)ccc12 (stereo in doubt; 106) [listing 1 of 2 here] | – | 0.24 | –
CC12NC(Cc3ccc(Br)cc31)c1ccccc12 (single isomer, unassigned; (-)) | 0.113 | – | –
[O-][S+](CC12NC(Cc3ccccc31)c1ccccc12)c1ccccc1 (stereo not given) | > 160 | – | –
CCC12NC(Cc3ccccc31)Cc1ccccc12 | 0.12 | 0.29 | –
O=C(O)CC12NC(O)(Cc3ccccc31)c1ccccc12 (stereo not given) | 280 | – | –
CC12NC(Cc3ccc(O)cc31)c1ccccc12 (stereo not given) | 0.018 | – | Kb [5]: 0.51 µM; Kb [6]: 0.24 µM
CC12NC(Cc3ccccc31)c1cc(O)ccc12 (single isomer, unassigned; (-)) | 0.761 | – | –
CC12NC(Cc3ccccc31)Cc1ccc(Cl)cc12 (stereo not given) | 0.11 | 0.68 | –
CC12NC(Cc3ccc(SC(F)(F)F)cc31)c1ccccc12 (stereo not given) | 17 | – | –
CC12NC(c3ccccc31)[C@@H](O)c1ccccc12 (stereo in doubt; (+)120) [listing 2 of 2 here] | – | 0.25 | –
CC12NC(Cc3ccc(Cl)cc31)c1ccccc12 (stereo in doubt; 64) [listing 2 of 2 here] | – | 0.067 | –
CC12NC(Cc3ccccc31)c1cc(O)ccc12 (stereo in doubt; 106) [listing 2 of 2 here] | 0.049 | – | –
CC12NC(Cc3ccccc31)c1ccc(Cl)cc12 (stereo in doubt; (-)-63) [listing 2 of 2 here] | – | 0.56 | –
CN1C2CCc3ccccc3C1(C)c1ccccc12 (stereo not given) | 8.8 | – | –
c1ccc(SCC23NC(Cc4ccccc42)c2ccccc23)cc1 (stereo not given) | 73 | – | –
CC12NC(Cc3ccc(Br)cc31)c1ccccc12 (stereo in doubt; 88) [listing 2 of 2 here] | – | 0.9 | –
OCC12NC(Cc3ccccc31)c1ccccc12 (stereo not given) | 0.35 | – | –

Structure (SMILES) | Ki [1] [µM] | Kb [3] [µM] | also measured
CC12NC(Cc3ccccc31)c1cc(O)ccc12 (stereo in doubt; (+)-106) [listing 2 of 2 here] | 0.023 | – | ED50 [2]: 0.97 mg/kg
CCCCc1ccc2c(c1)C1(C)NC(C2)c2ccccc21 (stereo not given) | 1.25 | – | –
COc1ccc2c(c1)CC1NC2(C)c2ccccc21 (stereo not given) | 0.61 | – | –
OC12NC(Cc3ccccc31)Cc1ccccc12 | 57 | – | –
CC12c3ccccc3CC(c3ccccc31)N2O (stereo not given) | 19 | 45.6 | –
CC12NC(c3ccccc31)[C@@H](O)c1ccccc12 (single isomer, unassigned; (-)) | 0.302 | – | –
OCCC12NC(O)(Cc3ccccc31)c1ccccc12 (stereo not given) | 0.074 | 2.1 | –
CC12NC(Cc3ccc(I)cc31)c1ccccc12 (stereo not given) | 0.011 | 0.51 | –
OCCC12NC(Cc3ccccc31)c1ccccc12 (stereo not given) | 0.26 | – | –
CC12NC(Cc3ccc(N)cc31)c1ccccc12 (stereo not given) | 0.027 | – | –
CN1C2(C)Cc3ccccc3C1(C)c1ccccc12 (stereo not given) | 0.71 | – | –
O[C@H]1c2ccccc2C2NC1c1ccccc12 (stereo not given in full) | 7.75 | 2.79 | –
CC12NC(Cc3ccccc31)c1ccc(Cl)cc12 (single isomer, unassigned; (+)) [listing 1 of 2 here] | 0.006 | – | –
CCOC(=O)CC12c3ccccc3CC(O)(c3ccccc31)N2O (stereo not given) | > 4500 | – | –
CN1C2Cc3ccccc3C1(O)c1ccccc1C2 | 290 | – | –
CCC12c3ccccc3CC(Cc3ccccc31)N2C | 2.04 | – | –
CC12NC(Cc3ccc(F)cc31)c1ccc(F)cc12 (stereo not given) | 0.031 | 0.32 | –
CC12NC(Cc3ccccc31)c1ccc(Cl)cc12 (stereo in doubt; 63) [listing 2 of 2 here] | 0.084 | – | –
c1ccc2c(c1)CC1Cc3ccccc3C2N1 | 5.1 | – | –
CC12NC(Cc3ccc(CO)cc31)c1ccccc12 (stereo not given) | 0.137 | 0.27 | ED50 [2]: 1.19 mg/kg
CC12NC(Cc3ccccc31)c1ccc(O)cc12 (stereo not given) | 0.023 | 0.13 | ED50 [2]: 0.43 mg/kg
CC12NC(Cc3ccccc31)c1ccc(Cl)cc12 (single isomer, unassigned; (+)) [listing 2 of 2 here] | – | 0.08 | –
